AHR act – activates the human aryl hydrocarbon receptor | P35869 | AHR-responsive luciferase reporter cells, luminescence | activation, % at 5 µM | 320,000 compounds, 2.5% hits | AID 2796; in the data active = activation above about 47%
Target sequence (P35869 whole entry, looked up): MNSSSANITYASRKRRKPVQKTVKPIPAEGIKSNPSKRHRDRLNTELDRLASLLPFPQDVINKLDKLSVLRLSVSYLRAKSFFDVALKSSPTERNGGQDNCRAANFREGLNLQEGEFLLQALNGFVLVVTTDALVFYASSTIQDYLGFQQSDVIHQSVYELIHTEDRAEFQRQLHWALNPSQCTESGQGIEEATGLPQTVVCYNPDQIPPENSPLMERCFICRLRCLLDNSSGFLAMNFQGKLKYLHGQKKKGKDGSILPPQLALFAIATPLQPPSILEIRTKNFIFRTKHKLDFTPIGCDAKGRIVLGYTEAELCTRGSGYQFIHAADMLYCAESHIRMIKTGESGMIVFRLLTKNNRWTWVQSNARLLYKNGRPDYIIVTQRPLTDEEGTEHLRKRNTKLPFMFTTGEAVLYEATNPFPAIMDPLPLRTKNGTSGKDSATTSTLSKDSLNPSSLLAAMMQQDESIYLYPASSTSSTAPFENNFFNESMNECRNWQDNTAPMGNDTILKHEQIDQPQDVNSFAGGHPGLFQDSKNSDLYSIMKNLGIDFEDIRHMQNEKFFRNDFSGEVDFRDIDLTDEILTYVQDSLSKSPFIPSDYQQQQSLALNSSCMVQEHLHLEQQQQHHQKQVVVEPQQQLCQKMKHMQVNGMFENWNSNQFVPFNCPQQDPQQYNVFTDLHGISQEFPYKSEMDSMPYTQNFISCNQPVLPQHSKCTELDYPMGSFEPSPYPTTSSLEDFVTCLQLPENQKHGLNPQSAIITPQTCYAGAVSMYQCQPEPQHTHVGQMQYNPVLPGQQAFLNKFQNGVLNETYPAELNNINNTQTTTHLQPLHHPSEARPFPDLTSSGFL
HIF activator – HIF pathway transcriptional activation. U2OS HRE-luciferase reporter, luminescence; normalized: DMSO 0%, desferrioxamine 100%. 300,000 compounds, 0.32% hits. activation, % at 7.5 µM (by protocol);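 active = mean activation of at least 10% of the iron chelator positive control signal, with at least half of replicates also reaching 10%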
ABCB6 inh MLPCN – blocks the human ABCB6 transporter; Q9NP58; AID 602162; K562-ABCB6 porphyrin accumulation, flow cytometry, 1 h; active compounds read low; fluorescence ratio to DMSO, % at 10 µM; 360,000 compounds, 0.19% hits;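 active = fluorescence ratio to DMSO below 75%, the collection mean minus 3 SD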;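 note: signal is porphyrin accumulated inside mitochondria; lower ratio means ABCB6 inhibition with less porphyrin fluorescence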
SR-BI DiI inh – mouse SR-BI HDL lipid transfer inhibition; Q61009; ldlA[mSR-BI] CHO cells, DiI-HDL uptake fluorescence, 3 h; inhibition, % at 12.5 µM; 320,000 compounds, 0.96% hits;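 active = mean replicate inhibition of at least 70% and a set share of replicates each scoring 70 or more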
SR-BI DiI-HDL act – SR-BI HDL lipid transfer activation; CHO ldlA[mSR-BI] cells, DiI-HDL uptake fluorescence, 3 h; 100 = double the neutral-control signal; 320,000 compounds, 0.096% hits; AID 504775; activation, % at 12.5 µM;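 active = mean replicate activation of at least 60% and every replicate at or above 60%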
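Material: SR-BI-overexpressing, LDLR-lacking CHO cells; schedule: compound exposure 3 h, 37 °C; reagent: DiI-labelled HDL at 10 µg/mL final; technique: bottom-read fluorescence, 550/595 nm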
FXN GAA850 act – increases GAA850 frataxin promoter reporter activity | HEK293 lucGAA850 FXN promoter luciferase reporter, 24 h; percent of 10 µM SAHA response | activation, % at 6 µM | 360,000 compounds, 0.56% hits | AID 540364;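 active = activation above the average of all compounds screened plus 3 SD, cutoff fixed separately per campaign, cut at about 7.5% in these data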
A number is an active result; i = inactive; nt = no result shown. Most compounds without a hit are left out; they make up all but 3.9% or so of the library.

SMILES | AHR act | HIF activator | ABCB6 inh MLPCN | SR-BI DiI inh | SR-BI DiI-HDL act | FXN GAA850 act
Cc1cc(NC(=O)CSc2nnc(C3CC3)n2Cc2ccccc2)no1 | i | i | i | i | i | i
CN1c2ccccc2C(O)=C(C(=S)Nc2ccc(F)c(Cl)c2)S1(=O)=O | 51.5 | i | i | i | i | i
O=C(NCC1CCCO1)C(c1cccs1)N(C(=O)Cn1nnc(-c2cccs2)n1)C1CCCC1 (configuration not stated) | i | i | i | i | i | i
COc1cccc(-c2nn(C)c3sc(C(=O)NCc4ccc5c(c4)OCO5)cc23)c1 | 50 | i | i | i | i | i
COc1cc2c(cc1NC(=O)COC(=O)c1ccccc1)oc1ccccc12 | i | i | nt | nt | nt | nt
Cc1ccc2nc(SC(C)C(=O)NC3CCCC3)[nH]c2c1 (configuration not stated) | 49 | nt | i | i | i | i
C/C(=N\NC(=O)CNc1cccc(C(F)(F)F)c1)c1ccc(Br)cc1 | i | i | i | i | i | i
c1cc2c(nn1)CCc1nonc1-2 | i | i | i | i | i | i
O=C(CSc1ncnc2sccc12)Nc1ccccc1F | i | i | i | i | i | i
C[C@@H]1CN([C@H](C)CO)C(=O)Cc2cc(NC(=O)CCC(F)(F)F)ccc2O[C@@H]1CN(C)C(=O)NC1CCCCC1 | i | nt | i | i | i | i
Cn1nc(C(F)(F)F)cc1C(=O)Nc1ccc(Cl)cc1 | 69 | i | i | i | i | i
Oc1[nH]c2ccccc2c1C1=NCCCCC1 | 62.2 | i | i | i | i | i
Cc1cc(NC(=O)CSc2nnc(C3CC3)n2-c2ccccc2)no1 | 48 | i | i | i | i | i
Cc1ccc(C2NC(=O)c3c(sc(C)c3C)N2)c(O)c1 (configuration not stated) | 49 | i | i | i | i | i
O=C(Nc1nccs1)c1ccc2ccccc2n1 | 50 | i | i | i | i | i
O=C(Nc1cccc(S(=O)(=O)C(F)F)c1)c1ccc(S(=O)(=O)N2CCCC2)cc1 | i | i | i | i | i | i
Cc1cc(-c2csc(N)n2)c(C)n1-c1ccc(Cl)c(Cl)c1 | i | i | i | 70 | i | i
CCC(=O)N(Cc1ccc(C)cc1)Cc1cc2cc3c(cc2[nH]c1=O)OCO3 | i | i | i | i | i | i
Cn1cc(S(=O)(=O)CC(=O)N2CCc3ccccc32)c2ccccc21 | i | i | i | i | i | i
COC(=O)[C@@H]1C[C@H]2CC[C@H](O)C[C@H]2N1Cc1ccc(-c2ccccc2)cc1 | i | i | i | i | i | i
Cn1c(NC(=O)/C=C/c2ccc(Cl)c(Cl)c2)cc(=O)n(C)c1=O | i | i | i | i | i | i
O=C(NCCc1c[nH]c2ccccc12)c1ccc(Br)o1 | i | nt | i | i | i | i
CN(C(=O)c1cccc(NC(=O)Cc2ccc(NC(=O)C3CCCN(C(=O)C4CCC4)C3)cc2)c1)C1CCCCC1 (configuration not stated) | nt | nt | i | 88 | i | i
C(=N\Nc1nc(Nc2ccccc2)nc(Nc2ccccc2)n1)/c1ccncc1 | i | i | i | i | i | i
[O-]/C(=C(\C(=S)Nc1cccc2ccccc12)[n+]1ccccc1)c1ccc(Cl)s1 | 73.3 | i | i | i | i | i
SMILES | AHR act | HIF activator | ABCB6 inh MLPCN | SR-BI DiI inh | SR-BI DiI-HDL act | FXN GAA850 act
CCOc1ccc(OCC)c(NC(=O)CN(c2ccc(OC)cc2)S(=O)(=O)c2c(C)noc2C)c1 | 58.5 | i | i | i | i | i
O=S(=O)(Nc1cccc2cccnc12)c1ccccc1 | i | i | i | i | i | i
O=C1C(NS(=O)(=O)c2cccs2)=C(N2CCN(c3cccc(Cl)c3)CC2)C(=O)c2ccccc21 | i | i | i | 80.6 | i | i
CN(C(=O)COC(=O)c1cc(F)c(F)cc1Cl)c1ccccc1 | i | i | i | nt | nt | i
CCOc1ccccc1NC(=O)NCc1ccccn1 | i | i | i | i | i | i
CC1(c2ccc3ccccc3c2)NC(=O)N(CC(=O)Nc2cccc(S(=O)(=O)N3CCOCC3)c2)C1=O (configuration not stated) | 49 | i | i | i | i | i
COC(=O)c1[nH]c2ccc(C)cc2c1NC(=O)CN1CCCc2ccccc21 | 56.5 | i | i | i | i | i
CCOc1ccc(C(=O)n2cc(C(=O)OC)c3ccccc32)cc1OCC | i | i | i | 81.4 | i | i
COCCNCCOc1ccccc1-c1ccccc1 | i | i | i | i | i | i
C/C(=N\N1CCCCC1)c1ccccc1O | i | i | i | i | i | i
COC(=O)c1[nH]c(C)c(/C(O)=C2\C(=O)C(=O)N(CCCN3CCOCC3)C2c2ccccn2)c1C (configuration not stated) | i | i | i | i | i | i
Cc1c(NS(=O)(=O)c2cc(C(=O)NCc3cccnc3)cc(Cl)c2Cl)c(=O)n(-c2ccccc2)n1C | 59.6 | i | i | i | i | i
Clc1ccc(OCc2cn3cccnc3n2)c2ncccc12 | nt | i | i | nt | nt | i
COc1ccccc1NC(=O)CN1CCCCCC1 | i | i | i | i | i | i
CC(C)NC(=S)N/N=C/C1=CCC2CC1C2(C)C (configuration not stated) | i | i | i | i | i | i
CCOC(=O)c1csc(N)c1-c1ccc([N+](=O)[O-])cc1 | i | i | i | i | 69 | i
CCOCCc1nnc(NC(=O)c2cc(OC)c(OC)cc2[N+](=O)[O-])s1 | i | i | i | i | i | i
Cc1[nH]nc(-c2ccc(O)cc2O)c1-c1nc2ccccc2s1 | 73 | i | i | i | i | i
O=C(COc1cccc2cccnc12)N/N=C1\SCC(=O)N1Cc1ccccc1 | 52.4 | i | i | i | i | i
Oc1c(CN2CCCCC2)cc(COCc2ccccc2)c2cccnc12 | i | 132.0 | i | i | i | i
Clc1ccccc1OCc1nn[nH]n1 | i | i | i | i | i | i
COc1ccc(-c2cc3cc(OC)c(OC)cc3cn2)cc1OC | i | i | i | nt | nt | i
COc1ccc(C(=O)c2sc(Nc3ccccc3)nc2N)cc1 | nt | i | i | i | i | i
Clc1cccc(Cc2c(-c3ccco3)nc3c4ccccc4ccn23)c1 | nt | nt | i | nt | nt | nt
CS(=O)(=O)c1cccc(C(=O)OCC(=O)c2ccc3c(c2)OCCO3)c1 | nt | nt | i | i | i | i
SMILES | AHR act | HIF activator | ABCB6 inh MLPCN | SR-BI DiI inh | SR-BI DiI-HDL act | FXN GAA850 act
CN(CCNC(=O)CCNC(=O)Cn1ccc2ccccc2c1=O)Cc1ccccc1 | i | i | i | i | i | i
Cc1cc(C)cc(NC(=S)NC(=O)C2CC2)c1 | 58 | i | i | i | i | i
Cc1nc(-c2ccncc2)sc1C(=O)Nc1ccc(Cl)cc1 | 65 | i | i | i | i | i
FC(F)(F)c1cccc(CN2CCN(c3ncccn3)CC2)c1 | i | i | i | i | i | i
CCOC(=O)c1[nH]c2ccccc2c1NC(=S)Nc1cccc(C)c1C | 56.2 | i | i | i | i | i
Cc1cc(C)n(-c2ccc3cccc(NS(C)(=O)=O)c3n2)n1 | i | 52.2 | i | i | i | i
COc1ccccc1OCCCn1c(=O)oc2ccc(C)cc21 | 60 | i | i | i | i | i
O=C(Nc1ccccc1)Nc1nnc(-c2cccs2)s1 | 114.9 | nt | i | i | i | i

Screens from PubChem BioAssay.
